# Laboratory results taken from paper PMC8712509 (International Journal of Nanomedicine, 2021).
# Legend:
# [1] = Biodistribution in major organs; format: in vivo; conditions: ICR mice, single 10.0 mg/kg iv
# SGC-7901 cells = assay: Cytotoxicity assay; format: cell-based, Human; conditions: SGC-7901, MTT, n=3
# Method in brief: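 SGC-7901 cells were grown in RPMI-1640 with 10% FBS, 1% penicillin and 1% streptomycin at 37°C, 5% CO2. Log-phase cells were seeded in triplicate at 1.0×10^4 cells/well overnight. Free drug or liposomal test formulations (1.0–100.0 µg/mL drug) were added for 24, 48 or 72 h. MTT (5.0 mg/mL stock) was added for 4 h, then DMSO, and OD read at 490 nm. IC50 was derived from viability.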
# [2] = Pharmacokinetics in plasma; format: in vivo; conditions: ICR mice, single 10.0 mg/kg iv
smiles,measurement,setting,value
"O=C1[O][Pt]2([NH][C@@H]3CCCC[C@H]3[NH]2)[O]C1=O (relative stereo) [OXA, (1R-trans)-(1,2-cyclohexanediamine-N,N’)[oxalic acid (2-)-O,O’] platinum]",OXA concentration in heart,[1]; 0.5 h,8.59 ± 0.06 µg/g
same,OXA concentration in kidneys,[1]; 0.5 h,8.73 ± 0.45 µg/g
same,OXA concentration in liver,[1]; 0.5 h,14.00 ± 0.30 µg/g
same,OXA concentration in lungs,[1]; 0.5 h,4.60 ± 0.13 µg/g
same,OXA concentration in spleen,[1]; 0.5 h,14.27 ± 0.44 µg/g
same,OXA concentration in heart,[1]; 1 h,10.27 ± 0.44 µg/g
same,OXA concentration in kidneys,[1]; 1 h,4.02 ± 0.61 µg/g
same,OXA concentration in liver,[1]; 1 h,12.49 ± 0.56 µg/g
same,OXA concentration in lungs,[1]; 1 h,3.70 ± 0.22 µg/g
same,OXA concentration in spleen,[1]; 1 h,13.40 ± 0.80 µg/g
same,OXA concentration in heart,[1]; 2 h,6.79 ± 0.40 µg/g
same,OXA concentration in kidneys,[1]; 2 h,2.85 ± 0.27 µg/g
same,OXA concentration in liver,[1]; 2 h,12.50 ± 0.58 µg/g
same,OXA concentration in lungs,[1]; 2 h,4.35 ± 0.63 µg/g
same,OXA concentration in spleen,[1]; 2 h,13.21 ± 0.22 µg/g
same,OXA concentration in heart,[1]; 4 h,5.55 ± 0.45 µg/g
same,OXA concentration in kidneys,[1]; 4 h,2.36 ± 0.70 µg/g
same,OXA concentration in liver,[1]; 4 h,10.91 ± 1.56 µg/g
same,OXA concentration in lungs,[1]; 4 h,4.98 ± 0.18 µg/g
same,OXA concentration in spleen,[1]; 4 h,10.35 ± 1.53 µg/g
same,OXA concentration in heart,[1]; 6 h,4.22 ± 0.14 µg/g
same,OXA concentration in kidneys,[1]; 6 h,2.84 ± 0.25 µg/g
same,OXA concentration in liver,[1]; 6 h,8.87 ± 0.40 µg/g
same,OXA concentration in lungs,[1]; 6 h,4.54 ± 0.90 µg/g
same,OXA concentration in spleen,[1]; 6 h,10.56 ± 0.56 µg/g
same,OXA concentration in heart,[1]; 8 h,3.26 ± 0.34 µg/g
same,OXA concentration in kidneys,[1]; 8 h,2.65 ± 0.12 µg/g
same,OXA concentration in liver,[1]; 8 h,7.06 ± 0.44 µg/g
same,OXA concentration in lungs,[1]; 8 h,3.94 ± 0.12 µg/g
same,OXA concentration in spleen,[1]; 8 h,4.81 ± 0.33 µg/g
same,"AUC(0-t), heart",[1]; n=3,48.080 ± 1.690 µg·h/g
same,"AUC(0-t), kidneys",[1]; n=3,27.380 ± 1.870 µg·h/g
same,"AUC(0-t), liver",[1]; n=3,87.870 ± 1.360 µg·h/g
same,"AUC(0-t), lungs",[1]; n=3,34.130 ± 1.960 µg·h/g
same,"AUC(0-t), spleen",[1]; n=3,118.170 ± 4.560 µg·h/g
same,"AUC(0-∞), heart",[1]; n=3,68.591 ± 5.210 µg·h/g
same,"AUC(0-∞), kidneys",[1]; n=3,69.442 ± 5.640 µg·h/g
same,"AUC(0-∞), liver",[1]; n=3,161.538 ± 3.960 µg·h/g
same,"AUC(0-∞), lungs",[1]; n=3,106.955 ± 9.140 µg·h/g
same,"AUC(0-∞), spleen",[1]; n=3,128.580 ± 9.360 µg·h/g
same,"MRT, heart",[1]; n=3,5.574 ± 0.980 h
same,"MRT, kidneys",[1]; n=3,16.594 ± 2.220 h
same,"MRT, liver",[1]; n=3,9.330 ± 1.020 h
same,"MRT, lungs",[1]; n=3,17.707 ± 1.990 h
same,"MRT, spleen",[1]; n=3,5.990 ± 0.230 h
same,IC50,SGC-7901 cells; 48 h,15.87 ± 0.27 µg/mL
same,IC50,SGC-7901 cells; 72 h,14.17 ± 0.14 µg/mL
same,last time at which OXA was detectable in plasma (undetectable after),[2],8 h
same,plasma concentration of OXA,[2]; 0.08 h,28590 ± 920 ng/mL
same,plasma concentration of OXA,[2]; 0.17 h,25030 ± 320 ng/mL
same,plasma concentration of OXA,[2]; 0.50 h,4490 ± 350 ng/mL
same,plasma concentration of OXA,[2]; 1 h,3200 ± 100 ng/mL
same,plasma concentration of OXA,[2]; 2 h,2860 ± 240 ng/mL
same,plasma concentration of OXA,[2]; 4 h,1990 ± 120 ng/mL
same,plasma concentration of OXA,[2]; 6 h,1500 ± 700 ng/mL
same,plasma concentration of OXA,[2]; 8 h,640 ± 110 ng/mL
same,CL,"[2]; plasma, n=3",5.53 ± 1.5 mL/min/kg
same,CLz,"[2]; plasma, n=3",5.85 ± 0.217 mL/min/kg
same,K10,"[2]; plasma, n=3",1.319 ± 0.250 h⁻¹
same,K12,"[2]; plasma, n=3",5.632 ± 0.360 h⁻¹
same,K21,"[2]; plasma, n=3",0.828 ± 0.070 h⁻¹
same,MRT(0-t),"[2]; plasma, n=3",2.535 ± 0.520 H
same,MRT(0-∞),"[2]; plasma, n=3",4.319 ± 0.130 H
same,T1/2z,"[2]; plasma, n=3",4.995 ± 0.360 H
same,Tmax,"[2]; plasma, n=3",0.250 ± 0.015 H
same,t1/2α,"[2]; plasma, n=3",0.215 ± 0.077 H
same,t1/2β (elimination half-life),"[2]; plasma, n=3",3.214 ± 0.420 H
